# Bioassay records (PubChem BioAssay)
# CaV13 FRET inh: Primary screen for inhibitors of IQ motif and Ca2+-dependent inactivation inhibitor domain binding in CACNA1D, Förster resonance energy transfer in living cells, …; HEK cells, CFP/YFP FRET ICDI-IQ, plate reader, 10 min; percent FRET-ratio fall versus neutral wells; inhibition, % at 12.3 µM; actives 0.098% (n = 340,000); AID 743397;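 active means mean replicate inhibition of at least 30% and at least 1% of replicates passing that level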;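 further: 0% = median of the neutral control wells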
# Vif inh: inhibitors of HIV Vif; HEK293T cells, Vif self-association by quenched fluorescence, imaging, 24 h; actives 0.35% (n = 340,000); inhibition, % at 7.49 µM; in the data active means inhibition above about 50%, passing the limit was not always enough
# NTR1 ag: agonists of human neurotensin receptor NTR1; AID 493036; P30989; activation, % at 20 µM; actives 0.17% (n = 330,000); NTR1-U2OS beta-arrestin-GFP spot imaging, agonist mode;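 active means activation at or above 40% of the spot to cytoplasm intensity ratio, with at least 20 cells analyzed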;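 further: 0% = DMSO without peptide and 100% = 100 nM NTR1 peptide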
# Target sequence (P30989 whole entry, looked up): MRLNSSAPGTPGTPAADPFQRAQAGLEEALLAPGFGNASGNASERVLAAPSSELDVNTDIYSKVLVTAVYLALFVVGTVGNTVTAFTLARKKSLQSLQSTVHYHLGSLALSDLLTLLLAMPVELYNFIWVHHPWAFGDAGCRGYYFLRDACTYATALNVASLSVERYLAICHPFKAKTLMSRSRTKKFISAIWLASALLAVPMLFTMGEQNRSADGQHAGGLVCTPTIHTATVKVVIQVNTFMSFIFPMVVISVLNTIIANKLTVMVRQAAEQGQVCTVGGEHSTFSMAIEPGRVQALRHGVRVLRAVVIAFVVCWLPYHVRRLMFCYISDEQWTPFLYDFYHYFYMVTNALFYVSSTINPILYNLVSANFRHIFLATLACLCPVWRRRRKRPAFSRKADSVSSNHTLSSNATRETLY
# V-ATPase pH: regulators of yeast V-ATPase proton transport; response, % at 10 µM; actives 0.37% (n = 350,000); S. cerevisiae, pHLuorin cytosolic pH fluorescence; in the data active means response mostly above about 7.3%, no sharp cut-off; inactive means mostly below about 5.4%; further: actives read high
# SR-BI DiI inh: blocks mouse SR-BI lipid uptake from DiI-HDL; Q61009; ldlA[mSR-BI] CHO cells, DiI-HDL uptake fluorescence, 3 h; inhibition, % at 12.5 µM; actives 0.96% (n = 320,000);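 active means mean replicate inhibition of at least 70% and a set share of replicates each scoring 70 or more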;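 further: 0% = median of neutral control wells and 100% = median of positive control wells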
# SR-BI uptake up: activators of SR-BI mediated HDL lipid uptake. CHO ldlA[mSR-BI] cells, DiI-HDL uptake fluorescence, 3 h; 100 = double the neutral-control signal. activation, % at 12.5 µM. actives 0.096% (n = 320,000). AID 504775;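 active means mean replicate activation of at least 60% and every replicate at or above 60%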;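 further: 0% = median plate neutral-control signal and 100% = twice that signal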
#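 System: CHO ldlA[mSR-BI] cells / Medium: HEPES-buffered (25 mM, pH 7.4) F12 plus 0.5% BSA / Probe or stimulus: labelled HDL, 10 µg/mL / Doses: single compound concentration, delivered by pin transfer / Schedule: 3 h, 37 °C / Measured by: DiI fluorescence, bottom read / Measure: cell-associated DiI fluorescence as measure of HDL uptake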
# * marks the source's active call; other numbers are inactive results; i = inactive; ? = inconclusive; . = no result shown; + = active, no number. In the library only some 1.7% were active in any assay of this set; here they are far more common.
SMILES,CaV13 FRET inh,Vif inh,NTR1 ag,V-ATPase pH,SR-BI DiI inh,SR-BI uptake up
CCCS(=O)(=O)N1CCCC(C(=O)NCCCN2CCN(c3ccccc3F)CC2)C1 (stereo not given),.,59*,-1,-1,21,-21
Cc1occc1C(=O)N=Nc1c(O)[nH]c2ccc(Br)cc12,.,.,2,.,.,.
O=C1NC(=S)S/C1=C\C=C\c1ccc([N+](=O)[O-])o1,-6,-3,.,54*,5,-5
CC(=O)NCc1ccc(S(=O)(=O)NC(C(=O)O)C(C)C)cc1 (stereo not given),8,3,-2,2,-35,35
CCOC(=O)C1CCN(S(=O)(=O)c2cccc(-c3cn4cccnc4n3)c2)CC1,.,-14,1,2,-24,24
N#CC1=C(N)Oc2cc(N)ccc2C1c1ccc(F)cc1F (stereo not given),+,21,-1,-3,8,-8
COc1cccc(N=Nc2ccc3ccccc3c2O)c1,-4,-1,5,1,72*,-72
CC(=O)Nc1ccc2c(c1)Cc1ccc(Cl)cc1-2,-6,-3,.,3,74*,-74
CCOC(=O)N(C)C[C@H]1OCc2cnnn2CCCC(=O)N([C@H](C)CO)C[C@@H]1C,-5,.,.,.,.,.
CCOC(=O)c1c(-c2ccc(-c3ccccc3)cc2)csc1NC(=O)c1cccc(N2C(=O)CCC2=O)c1,-18,-3,4,0,72*,-72
COCCNC(=O)CN(Cc1ccc(F)cc1)C(=O)CCC(=O)Nc1nccs1,-3,-3,-1,0,.,.
CCOc1ccc(Nc2ccnc3cc(Cl)ccc23)cc1,-15,-7,6,5,9,-9
COc1ccc(S(=O)(=O)N2CCC(C)CC2)cc1Br,-4,11,0,7,21,-21
COc1cc(C(=O)OCn2nnc3ccccc3c2=O)cc(OC)c1OC,-3,8,2,-2,4,-4
COc1ccc(NC(=O)Nc2ccc3c(c2)CC(=O)N([C@H](C)CO)C[C@@H](C)[C@H](CN(C)C(=O)Nc2ccccc2)O3)cc1,-4,8,-2,4,70*,-70
CCCOc1cccn2c(N(C=O)Cc3ccc(OC)cc3)c(CC)nc12,-4,-3,.,.,.,.
Cc1cc(C(=O)N2CCN(c3ccc([N+](=O)[O-])cc3)CC2)co1,-5,86*,-1,2,12,-12
CNC(=O)C(=O)N/N=C/c1ccc(Br)cc1,0,-6,1,2,-11,11
Cc1cc(/C=N/n2c(COc3ccccc3C)nc3ccccc3c2=O)c(O)c([N+](=O)[O-])c1,-4,-1,3,0,144*,-144
COc1ccc(C)cc1NC(=O)c1ccc(OCc2c(C)noc2C)cc1,-6,-9,2,-2,71*,-71
Oc1ccc(-c2nc(-c3ccc(F)cc3)c(-c3ccncc3)[nH]2)cc1,-5,?,0,-1,74*,-74
CCCn1c(=O)c2[nH]c(-c3ccc(OCC(=O)Nc4ccc(C#N)cc4)cc3)nc2n(CCC)c1=O,-6,94*,2,3,-20,20
COc1cccc(CC(=O)Nc2ccccc2C(=O)N2CCOCC2)c1,-9,5,-2,-2,-71,71*
COc1ccccc1C(=O)NC(=S)Nc1ccccc1N1CCCC1,-3,1,2,-2,75*,-75
CC(C)(C)[C@H]1CCC(=O)N([C@H](CSc2ccccc2)Cc2ccccc2)CC1,34*,.,6,-3,-3,3
SMILES,CaV13 FRET inh,Vif inh,NTR1 ag,V-ATPase pH,SR-BI DiI inh,SR-BI uptake up
O=C(N/N=C/c1cccc([N+](=O)[O-])c1)c1cc(-c2ccccc2)nc2ccccc12,-4,-5,9,-1,80*,-80
Cc1ccc(CNC(=O)c2ccc(N3CCC4(CC3)CC(c3cccc(Br)c3)=NO4)c(N)c2)cc1,-10,.,1,-2,85*,-85
CC(C)C[C@H](NC(=O)c1ccc(Cl)cc1Cl)C(=O)N1CCC[C@H]1C(=O)NCc1ccccc1,-9,.,.,.,.,.
C[C@H](NC(=O)C1CCN(C(=O)[C@H](Cc2ccccc2)NC(=O)OC(C)(C)C)CC1)C(=O)O,-4,-4,0,3,-20,20
CCN1/C(=C/C=C/c2sc3ccccc3[n+]2CC)Sc2ccccc21,.,-36,-4,-2,i,722*
C/C(=N\Nc1nc(C)c(C)s1)c1ccc([N+](=O)[O-])cc1,2,11,-2,9,81*,-81
CC(=O)Nc1ccc(S(=O)(=O)N2CCN(Cc3csc(C)n3)CC2)cc1,.,-7,1,0,-15,15
CCCCCn1c(=O)[nH]c2cc(C(=O)Nc3ccc(OC)cc3)ccc2c1=O,.,14,-2,-8,13,-13
O=C(c1ccco1)N1N=C(c2ccccc2)CC1c1ccc2nccnc2c1 (stereo not given),-10,-2,0,-1,11,-11
CCOc1ccc(-c2csc(NC(=O)c3cccc(N4C(=O)CCC4=O)c3)n2)cc1,-9,-7,10,-9,90*,-90
COc1cc(OC)cc(-c2cc3cc(F)ccc3cn2)c1,-6,-8,0,-4,74*,-74
COc1ccccc1-c1cc(C(F)(F)F)nc(S(=O)(=O)CCCC(=O)Nc2cc(C)on2)n1,0,60*,9,1,-5,5
C/C(CC(=O)Nc1ccccn1)=N\NC(=O)c1ccccc1O,-3,3,-1,4,73*,-73
Cc1c(Cc2ccccc2)sc(NC(=O)c2ccco2)c1C(N)=O,.,-6,1,0,5,-5
O=C(O)Cn1c(=O)c(-c2ccccc2)nc2ccccc21,-9,-5,-2,-1,1,-1
O=C(N/N=C/c1cc([N+](=O)[O-])ccc1O)c1cc(-c2ccccc2)nc2ccccc12,-4,16,0,3,129*,-129
O=C(Nc1ccc(S(=O)(=O)N2CCCCC2)cc1)C1CC(=O)N(c2ccccc2)C1 (stereo not given),-4,27,-1,-3,.,.
N#Cc1ccccc1Cn1cc(/C=N/Nc2ccc([N+](=O)[O-])cn2)c2ccccc21,-8,158*,2,-4,96*,-96
CC(=O)c1cc(-c2ccc(F)cc2)n(CCC(=O)Nc2cccc(C)n2)c1C,-4,-1,1,-3,47,-47
Cc1cc(NC(=O)c2cccs2)n(-c2nc3ccccc3[nH]2)n1,-3,-23,8,-2,93*,-93
CC1CC(C)(C)NC(=S)O1 (stereo not given),-20,-4,0,-3,7,-7
CN(C)Cc1c(C(C)(C)O)[nH]c2ccccc12,-6,.,.,.,.,.
Cc1nc(N2CCC(C)CC2)c2c(C)c(C(=O)Nc3ccc(C(F)(F)F)cc3)sc2n1,6,-20,2,-4,75*,-75
